Test results from publication PMC10947786 (ACS synthetic biology, 2024).

Legend:
Solubility in water = type: physicochemical; settings: purified peptide
[1] = Hydrogen-deuterium exchange MS; type: physicochemical; settings: 3:7 D2O:acetonitrile, MALDI-TOF MS (Figure S13); for Hydrogen-deuterium exchange, deuteration within 1 min: 1 min timescale
Outline: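 Purified peptide was dried under vacuum and redissolved in 3:7 D2O:acetonitrile. At set time points over 24 h, aliquots were quenched by spotting onto the MALDI target with saturated sinapinic acid in 3:7 D2O:acetonitrile + 0.1% formic acid (pH = 2). Deuterium uptake was read by MALDI-TOF MS.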

Substance	solubility in water (Solubility in water) [mg/mL]	Hydrogen-deuterium exchange, deuteration within 1 min [1]	Hydrogen-deuterium exchange, deuteration within 24 h [1]
mycetolassin-18	> 20	only a fraction of the exchangeable protons were deuterated	not fully deuterated
mycetolassin-15	> 20	only a fraction of the exchangeable protons were deuterated	not fully deuterated
